From ChEMBL document CHEMBL4316595, “Synthesis and structure-activity relationship studies of parthenolide derivatives as potential anti-triple negative breast cancer agents” (Eur J Med Chem, 2019)
pIC50: −log10 of the molar value. One block for each compound: values may come before it. Activity calls are given as the source filed them. The calls are words filed in the database; no cut-off is given here.

Experiments:
[1] = system: MDA-MB-231; experiment: Antiproliferative activity against human MDA-MB-231 cells measured after 72 hrs by MTT assay; type: functional, cell-based; settings: MDA-MB-231, 72 h
Method in brief: (§1)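 MTT antiproliferation assay on human breast cancer lines MDA-MB-231, SUM-159, MCF-7 and Bcap-37 and on mouse 4T1 breast cancer cells. IC50 values were taken from the MTT read-out. Adriamycin served as the positive control.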

[2] = system: MDA-MB-231; experiment: Antiproliferative activity against human MDA-MB-231 cells co-treated with melampomagnolide B at 1:1 molar ratio measured after 72 hrs by MTT assay; settings: MDA-MB-231, 72 h
[3] = system: 4T1; experiment: Antiproliferative activity against mouse 4T1 cells measured after 72 hrs by MTT assay; type: functional, cell-based; settings: 4T1, 72 h; method in brief: as §1
[4] = system: MCF7; experiment: Potency index, ratio of parthenolide IC50 to test compound IC50 for human MCF7 cells; type: functional
[5] = system: SUM-159-PT; experiment: Cell cycle arrest in human SUM159 cells assessed as increase in G1-phase accumulation at […] measured after 48 hrs by propidium iodide staining based flow cytometry; type: functional
Method in brief: (§2)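 SUM-159 cells were treated for 48 h. Cell cycle distribution (G1, S, G2/M) was measured by flow cytometry and compared with an untreated control group.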

[6] = system: SUM-159-PT; experiment: Induction of apoptosis in human SUM159 cells assessed as necrotic cells at 0.2 uM measured after 48 hrs by Annexin-V APC/propidium iodide staining based flow cytometry (reference value: 0.152%); type: functional
Method in brief: (§3)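 SUM-159 cells were exposed at 0, 0.2 and 0.5 µM, then stained with annexin V/PI and analysed by flow cytometry. Early apoptosis was annexin V+/PI−, late apoptosis annexin V+/PI+, and total apoptosis was the sum of the two.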

[7] = system: SUM-159-PT; experiment: Induction of apoptosis in human SUM159 cells assessed as increase in Bax expression measured after 48 hrs by Western blot analysis; type: functional, cell-based
[8] = molecular target: T1, Serine/threonine-protein kinase Chk1 (Homo sapiens) (UniProt O14757); experiment: Inhibition of Chk1 phosphorylation in human SUM159 cells at 0.1 to 0.2 uM measured after 48 hrs by Western blot analysis; type: cell-based
T1 sequence (whole entry): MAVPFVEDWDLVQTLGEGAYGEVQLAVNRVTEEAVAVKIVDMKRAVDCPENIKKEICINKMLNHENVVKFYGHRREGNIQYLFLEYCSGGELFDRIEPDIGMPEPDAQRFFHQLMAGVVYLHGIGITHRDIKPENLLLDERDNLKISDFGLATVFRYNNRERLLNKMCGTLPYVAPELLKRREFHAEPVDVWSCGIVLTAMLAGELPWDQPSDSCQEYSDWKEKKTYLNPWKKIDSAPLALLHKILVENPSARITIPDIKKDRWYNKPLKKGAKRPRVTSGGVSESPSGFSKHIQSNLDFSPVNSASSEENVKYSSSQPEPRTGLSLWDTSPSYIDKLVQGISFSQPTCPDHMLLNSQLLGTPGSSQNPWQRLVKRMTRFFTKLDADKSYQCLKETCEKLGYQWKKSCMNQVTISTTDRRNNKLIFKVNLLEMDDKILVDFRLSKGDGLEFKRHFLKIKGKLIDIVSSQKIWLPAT

[9] = system: SUM-159-PT; experiment: Induction of apoptosis in human SUM159 cells assessed as increase in Bim expression measured after 48 hrs by Western blot analysis; type: functional, cell-based
[10] = system: Bcap37; experiment: Antiproliferative activity against human Bcap37 cells measured after 72 hrs by MTT assay; type: functional, cell-based; settings: Bcap37, 72 h; method in brief: as §1
[11] = system: SUM-159-PT; experiment: Induction of apoptosis in human SUM159 cells assessed as necrotic cells at 0.5 uM measured after 48 hrs by Annexin-V APC/propidium iodide staining based flow cytometry (reference value: 0.152%); type: functional; method in brief: as §3
[12] = molecular target: Cyclin-dependent kinase 1 (Homo sapiens) (UniProt P06493); experiment: Inhibition of CDC2 phosphorylation in human SUM159 cells at 0.1 to 0.2 uM measured after 48 hrs by Western blot analysis; type: cell-based
[13] = Therapeutic index, ratio of IC50 for mouse 3T3 cells to IC50 for mouse 4T1 cells; type: toxicity; settings: 3T3 cells and 4T1 cells, read-out: Ratio IC50
[14] = system: SUM-159-PT; experiment: Induction of apoptosis in human SUM159 cells assessed as increase in cytochrome-C release measured after 48 hrs by Western blot analysis; type: functional, cell-based
[15] = system: NIH3T3; experiment: Cytotoxicity against mouse 3T3 cells measured after 72 hrs by MTT assay; type: cell-based; settings: NIH3T3, 72 h
Method in brief: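 Cytotoxicity was measured by MTT on normal 3T3 mouse embryonic fibroblasts, with IC50 from the MTT read-out.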

[16] = system: SUM-159-PT; experiment: Induction of apoptosis in human SUM159 cells assessed as late apoptotic cells at 0.5 uM measured after 48 hrs by Annexin-V APC/propidium iodide staining based flow cytometry (reference value: 1.45%); type: functional; method in brief: as §3
[17] = system: SUM-159-PT; experiment: Cell cycle arrest in human SUM159 cells assessed as down regulation of CHK2 expression at 0.1 to 0.2 uM measured after 48 hrs by Western blot analysis; type: functional, cell-based
[18] = molecular target: Serine/threonine-protein kinase Chk2 (Homo sapiens) (UniProt O96017); experiment: Inhibition of Chk2 phosphorylation in human SUM159 cells at 0.1 to 0.2 uM measured after 48 hrs by Western blot analysis; type: cell-based
[19] = system: MDA-MB-231; experiment: Potency index, ratio of parthenolide IC50 to test compound IC50 for human MDA-MB-231 cells; type: functional
[20] = system: SUM-159-PT; experiment: Cell cycle arrest in human SUM159 cells assessed as decrease in G2/M-phase accumulation at […] measured after 48 hrs by propidium iodide staining based flow cytometry; type: functional; method in brief: as §2
[21] = system: SUM-159-PT; experiment: Cell cycle arrest in human SUM159 cells assessed as decrease in S-phase accumulation measured after 48 hrs by propidium iodide staining based flow cytometry
[22] = system: SUM-159-PT; experiment: Induction of apoptosis in human SUM159 cells assessed as early apoptotic cells at 0.2 uM measured after 48 hrs by Annexin-V APC/propidium iodide staining based flow cytometry (reference value: 2.5%); type: functional; method in brief: as §3
[23] = system: SUM-159-PT; experiment: Induction of apoptosis in human SUM159 cells assessed as late apoptotic cells at 0.2 uM measured after 48 hrs by Annexin-V APC/propidium iodide staining based flow cytometry (reference value: 1.45%); type: functional; method in brief: as §3
[24] = system: SUM-159-PT; experiment: Cell cycle arrest in human SUM159 cells assessed as down regulation of CHK1 expression at 0.1 to 0.2 uM measured after 48 hrs by Western blot analysis; type: functional, cell-based
[25] = system: SUM-159-PT; experiment: Antiproliferative activity against human SUM159 cells measured after 72 hrs by MTT assay; type: functional, cell-based; method in brief: as §1
[26] = system: Bcap37; experiment: Potency index, ratio of parthenolide IC50 to test compound IC50 for human Bcap37 cells; type: functional
[27] = system: SUM-159-PT; experiment: Induction of apoptosis in human SUM159 cells assessed as early apoptotic cells at 0.5 uM measured after 48 hrs by Annexin-V APC/propidium iodide staining based flow cytometry (reference value: 2.5%); type: functional; method in brief: as §3
[28] = system: 4T1; experiment: Potency index, ratio of parthenolide IC50 to test compound IC50 for mouse 4T1 cells; type: functional
[29] = system: SUM-159-PT; experiment: Cell cycle arrest in human SUM159 cells assessed as up regulation of P27 expression at 0.1 to 0.2 uM measured after 48 hrs by Western blot analysis; type: functional, cell-based
[30] = system: MCF7; experiment: Antiproliferative activity against human MCF7 cells measured after 72 hrs by MTT assay; type: functional, cell-based; settings: MCF7, 72 h; method in brief: as §1
[31] = system: SUM-159-PT; experiment: Induction of apoptosis in human SUM159 cells assessed as increase in cleaved caspase-9 measured after 48 hrs by Western blot analysis; type: functional, cell-based
[32] = system: SUM-159-PT; experiment: Induction of apoptosis in human SUM159 cells assessed as viable cells at 0.5 uM measured after 48 hrs by Annexin-V APC/propidium iodide staining based flow cytometry (reference value: 95.9%); type: functional; settings: read-out: Activity; method in brief: as §3
[33] = system: SUM-159-PT; experiment: Induction of apoptosis in human SUM159 cells assessed as viable cells at 0.2 uM measured after 48 hrs by Annexin-V APC/propidium iodide staining based flow cytometry (reference value: 95.9%); type: functional; settings: read-out: Activity; method in brief: as §3
[34] = system: SUM-159-PT; experiment: Potency index, ratio of parthenolide IC50 to test compound IC50 for human SUM159 cells; type: functional

Chain of Cyclin-dependent kinase 1 (Homo sapiens) (P06493 whole entry, looked up): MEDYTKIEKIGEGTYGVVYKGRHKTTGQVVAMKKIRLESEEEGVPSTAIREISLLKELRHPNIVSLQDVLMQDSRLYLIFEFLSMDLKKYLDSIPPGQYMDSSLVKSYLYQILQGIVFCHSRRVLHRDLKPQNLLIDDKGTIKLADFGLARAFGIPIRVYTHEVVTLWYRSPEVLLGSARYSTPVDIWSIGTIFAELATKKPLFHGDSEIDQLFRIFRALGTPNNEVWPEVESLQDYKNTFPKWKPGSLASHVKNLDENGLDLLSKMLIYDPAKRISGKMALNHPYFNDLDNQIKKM
Chain of Serine/threonine-protein kinase Chk2 (Homo sapiens) (O96017 whole entry): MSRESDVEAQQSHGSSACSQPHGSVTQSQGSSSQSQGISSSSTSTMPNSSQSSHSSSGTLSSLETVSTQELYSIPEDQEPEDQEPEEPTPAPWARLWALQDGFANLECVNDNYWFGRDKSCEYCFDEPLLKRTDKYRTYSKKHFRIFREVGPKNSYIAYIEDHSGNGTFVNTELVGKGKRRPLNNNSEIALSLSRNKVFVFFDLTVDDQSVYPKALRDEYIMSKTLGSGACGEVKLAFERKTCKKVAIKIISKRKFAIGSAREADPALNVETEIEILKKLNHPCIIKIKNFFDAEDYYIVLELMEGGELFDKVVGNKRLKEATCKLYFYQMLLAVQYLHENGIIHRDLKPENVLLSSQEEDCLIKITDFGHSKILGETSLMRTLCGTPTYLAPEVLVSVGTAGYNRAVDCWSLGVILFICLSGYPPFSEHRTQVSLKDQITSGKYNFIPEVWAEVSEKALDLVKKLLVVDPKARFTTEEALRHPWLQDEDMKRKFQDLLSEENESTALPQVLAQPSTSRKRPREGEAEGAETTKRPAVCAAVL

pIC50 [1]: < 4.30
pIC50 [2]: 5.41
Compound: COc1cccc(OC)c1/C=C/C(=O)O

pIC50 [3]: 6.66
inhibition [8]: Active
inhibition [12]: Active
pIC50 [1]: 6.60
inhibition [18]: Active
pIC50 [30]: 6.64
Compound: C=C1C(=O)O[C@H]2[C@H]1CC/C(COC(=O)/C=C/c1c(OC)cccc1OC)=C\CC[C@@]1(C)O[C@@H]21
Ratio IC50 [4]: 11.6 - 18.6
Activity [5]: Active
Activity [6]: 0.029%
Activity [7]: Active
Activity [9]: Active
pIC50 [10]: 6.57
Activity [11]: 2.04%
selectivity ratio [13]: 36.9
Activity [14]: Active
pIC50 [15]: 5.09
Activity [16]: 6.07%
Activity [17]: Active
Ratio IC50 [19]: 14
Activity [20]: Active
Activity [21]: Active
Activity [22]: 2.93%
Activity [23]: 0.79%
Activity [24]: Active
pIC50 [25]: 6.70
Ratio IC50 [26]: 11.6 - 18.6
Activity [27]: 30.5%
Ratio IC50 [28]: 11.6 - 18.6
Activity [29]: Active
Activity [31]: Active
viability at 0.5 µM [32]: 61.3%
viability at 0.2 µM [33]: 96.3%
Ratio IC50 [34]: 11.6 - 18.6
